According to ChEMBL document CHEMBL4311968, “New oxadiazoles with selective-COX-2 and EGFR dual inhibitory activity: Design, synthesis, cytotoxicity evaluation and in silico studies” (Eur J Med Chem, 2019):

What was measured:
[1] = target: T1, Prostaglandin G/H synthase 1 (Ovis aries, UniProt P05979); test: Inhibition of ovine COX-1 by EIA method
T1 sequence (P05979 whole entry): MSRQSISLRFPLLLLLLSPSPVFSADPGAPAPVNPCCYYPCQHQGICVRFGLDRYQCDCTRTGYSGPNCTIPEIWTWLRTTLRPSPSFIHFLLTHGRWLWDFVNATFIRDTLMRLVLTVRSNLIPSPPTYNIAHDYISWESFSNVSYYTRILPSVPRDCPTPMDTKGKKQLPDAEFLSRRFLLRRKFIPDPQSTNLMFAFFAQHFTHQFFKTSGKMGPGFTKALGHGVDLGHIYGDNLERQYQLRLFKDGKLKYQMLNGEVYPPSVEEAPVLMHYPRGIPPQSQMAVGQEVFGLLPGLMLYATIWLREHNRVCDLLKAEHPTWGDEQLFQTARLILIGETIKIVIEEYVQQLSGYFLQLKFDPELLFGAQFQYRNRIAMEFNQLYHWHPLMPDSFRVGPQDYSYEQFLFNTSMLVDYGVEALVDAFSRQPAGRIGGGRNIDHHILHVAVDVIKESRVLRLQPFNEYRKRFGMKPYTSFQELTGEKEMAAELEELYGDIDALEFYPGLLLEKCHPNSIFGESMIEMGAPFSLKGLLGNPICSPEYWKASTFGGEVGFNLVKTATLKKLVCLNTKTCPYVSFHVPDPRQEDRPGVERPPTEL

[2] = system: UO-31; test: Antiproliferative against human UO31 cells incubated for 24 hrs by MTT assay; assay type: functional, cell-based; conditions: UO-31, 24 h
Procedure, shortened: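 UO-31 cells from ATCC, grown in DMEM with 10% FBS, 10 ug/mL insulin and 1% penicillin-streptomycin. Seeded at 1.2–1.8 × 10,000 cells/well with test compound for 24 h. MTT read-out: crystals dissolved in acidified isopropanol, absorbance at 570 nm.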

[3] = target: Epidermal growth factor receptor (Homo sapiens, UniProt P00533); test: Inhibition of recombinant human GST-tagged EGFR catalytic domain (668 to 1210 residues) expressed in baculovirus expression system using TK-biotin peptide as substrate measured after 10 mins by HTRF assay
Sequence of Epidermal growth factor receptor (P00533 whole entry, the tested form may be a part): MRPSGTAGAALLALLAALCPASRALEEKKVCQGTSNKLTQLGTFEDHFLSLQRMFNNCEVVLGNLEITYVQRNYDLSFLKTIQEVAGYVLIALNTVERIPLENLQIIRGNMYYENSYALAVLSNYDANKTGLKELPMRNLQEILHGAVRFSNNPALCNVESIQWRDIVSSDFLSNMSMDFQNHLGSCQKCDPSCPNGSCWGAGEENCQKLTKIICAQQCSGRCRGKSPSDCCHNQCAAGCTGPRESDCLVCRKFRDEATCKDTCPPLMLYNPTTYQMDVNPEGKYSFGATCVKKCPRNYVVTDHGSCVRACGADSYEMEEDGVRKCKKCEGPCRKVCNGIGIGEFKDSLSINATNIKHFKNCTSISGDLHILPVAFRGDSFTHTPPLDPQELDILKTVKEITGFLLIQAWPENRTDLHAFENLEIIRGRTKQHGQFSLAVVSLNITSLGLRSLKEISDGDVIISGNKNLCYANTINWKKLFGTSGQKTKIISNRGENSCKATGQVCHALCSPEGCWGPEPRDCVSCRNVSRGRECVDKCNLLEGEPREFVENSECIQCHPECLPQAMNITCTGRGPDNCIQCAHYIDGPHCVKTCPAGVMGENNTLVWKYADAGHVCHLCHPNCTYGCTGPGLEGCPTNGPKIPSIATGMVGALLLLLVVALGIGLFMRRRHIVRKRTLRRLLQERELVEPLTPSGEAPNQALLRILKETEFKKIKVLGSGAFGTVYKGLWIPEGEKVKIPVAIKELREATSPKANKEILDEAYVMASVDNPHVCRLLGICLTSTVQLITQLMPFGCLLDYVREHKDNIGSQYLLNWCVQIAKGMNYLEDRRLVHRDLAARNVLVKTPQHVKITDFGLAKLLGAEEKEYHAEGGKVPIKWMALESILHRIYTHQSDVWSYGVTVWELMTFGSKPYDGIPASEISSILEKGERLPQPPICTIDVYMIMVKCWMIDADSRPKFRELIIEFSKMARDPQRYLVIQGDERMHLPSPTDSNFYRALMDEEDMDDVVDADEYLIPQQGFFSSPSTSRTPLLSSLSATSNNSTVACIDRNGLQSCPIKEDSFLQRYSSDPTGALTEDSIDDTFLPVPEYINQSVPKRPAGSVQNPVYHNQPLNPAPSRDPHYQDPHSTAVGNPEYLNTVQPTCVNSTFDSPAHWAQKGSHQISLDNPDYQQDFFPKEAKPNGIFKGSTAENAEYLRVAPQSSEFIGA

SMILES	IC50 [1]	IC50 [3]	IC50 [2]
O=C(Nc1ccccc1)Nc1nnc(-c2ccccc2)o1	6.87 µM		0.0332 µM
O=[N+]([O-])c1ccc(/C=N/c2nnc(-c3ccc(Cl)cc3)o2)cc1	12 µM		
Clc1ccc(/C=N/Nc2nnc(-c3ccncc3)o2)cc1	8.69 µM		
Clc1ccc(-c2nnc(CSc3nnc(-c4ccncc4)o3)o2)cc1	6.84 µM		
O=C(Nc1ccccc1)Nc1nnc(-c2ccc(Cl)cc2)o1	10.9 µM		
N#CCC(=O)Nc1nnc(-c2ccc(Cl)cc2)o1	13.7 µM		
O=[N+]([O-])c1ccc(/C=N/c2nnc(-c3ccccc3)o2)cc1	9.81 µM		
CCO/C=N/c1nnc(-c2cccnc2)o1	12.7 µM		0.31 µM
Clc1ccc(-c2nnc(/N=C/c3ccccc3)o2)cc1	7.54 µM		
O=[N+]([O-])c1ccc(/C=N/Nc2nnc(-c3ccncc3)o2)cc1	9.87 µM	0.412 µM	0.0086 µM
Clc1ccc(/C=N/c2nnc(-c3cccnc3)o2)cc1	10.5 µM	1.13 µM	0.0136 µM
Oc1ccc(-c2nnc(CSc3nnc(-c4ccncc4)o3)o2)cc1	7.96 µM		
COc1cccc2c1C(=O)c1c(O)c3c(c(O)c1C2=O)C[C@@](O)(C(=O)CO)C[C@@H]3O[C@H]1C[C@H](N)[C@H](O)[C@H](C)O1 [DOXORUBICIN]			0.00745 µM

Continued by falling IC50 [1], values first:

IC50 [1]	IC50 [3]	SMILES	IC50 [2]
15.4 µM		CCO/C=N/c1nnc(-c2ccc(Cl)cc2)o1	0.0527 µM
14.2 µM		CCO/C=N/c1nnc(-c2ccccc2)o1	
13.1 µM		N#CCC(=O)Nc1nnc(-c2cccnc2)o1	
11.4 µM		Clc1ccc(/C=N/c2nnc(-c3ccccc3)o2)cc1	
10.6 µM		C(=N\Nc1nnc(-c2ccncc2)o1)/c1ccccc1	
9.37 µM		O=C(Nc1ccccc1)Nc1nnc(-c2cccnc2)o1	0.00576 µM
8.29 µM		O=[N+]([O-])c1ccc(/C=N/c2nnc(-c3cccnc3)o2)cc1	
6.78 µM		O=C(CSc1nnc(-c2ccncc2)o1)N/N=C/c1ccc(Cl)cc1	
5.71 µM		Brc1ccc(/C=N/Nc2nnc(-c3ccncc3)o2)cc1	
5.39 µM		Clc1ccc(/C=N/c2nnc(-c3ccc(Cl)cc3)o2)cc1	0.0296 µM
4.49 µM		O=C(CSc1nnc(-c2ccncc2)o1)N/N=C/c1ccc([N+](=O)[O-])cc1	
4.17 µM		Brc1ccc(-c2nnc(CSc3nnc(-c4ccncc4)o3)o2)cc1	0.0835 µM
